Data from ChEMBL document CHEMBL3272134, “Diastereoisomers of 5,10-methylene-5,6,7,8-tetrahydropteroyl-D-glutamic acid” (J Med Chem, 1977).
Activity calls are given as the source filed them. The calls are words filed in the database; no cut-off is given here.

T1: Thymidylate synthase (Lactobacillus casei) (UniProt P00469)
T1 sequence (whole entry): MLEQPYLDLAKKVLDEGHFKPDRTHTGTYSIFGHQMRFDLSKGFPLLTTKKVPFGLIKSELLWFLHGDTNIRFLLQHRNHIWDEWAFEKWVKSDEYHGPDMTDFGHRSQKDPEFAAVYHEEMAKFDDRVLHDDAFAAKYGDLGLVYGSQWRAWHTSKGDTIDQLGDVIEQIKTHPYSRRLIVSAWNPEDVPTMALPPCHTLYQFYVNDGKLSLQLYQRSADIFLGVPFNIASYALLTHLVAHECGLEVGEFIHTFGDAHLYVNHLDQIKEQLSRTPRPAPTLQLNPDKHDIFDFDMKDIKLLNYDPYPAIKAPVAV


Tests used:
[1] = test system: Pediococcus; assay: Induction of growth of Pediococcus cerevisiae ATCC 8081 up to 5 ug/mL; format: functional
[2] = test system: Enterococcus faecium; assay: Induction of growth of Streptococcus faecium ATCC 8043 up to 5 ug/mL; format: functional, organism-based
[3] = test system: Lacticaseibacillus casei; assay: Induction of growth of Lactobacillus casei ATCC 7469 up to 5 ug/mL; format: functional, organism-based
[4] = test system: Pediococcus; assay: Growth inhibition of Pediococcus cerevisiae ATCC 8081 up to 5 ug/mL; format: functional
In short: (§1)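 Media were as follows. L. casei ATCC 7469 was grown on folate assay broth with folate at 1 ng/mL. P. cerevisiae ATCC 8081 was grown on CF assay medium with dl-5-formyltetrahydrofolate at 1 ng/mL. S. faecium ATCC 8043 was grown on Flynn medium with folate at 1 ng/mL.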

[5] = test system: Enterococcus faecium; assay: Growth inhibition of Streptococcus faecium ATCC 8043 up to 5 ug/mL; format: functional, organism-based; in short: as §1
[6] = test system: Lacticaseibacillus casei; assay: Growth inhibition of Lactobacillus casei ATCC 7469 up to 5 ug/mL; format: functional, organism-based; in short: as §1
[7] = target: T1, Thymidylate synthase (Lactobacillus casei); assay: Activity of Lactobacillus casei thymidylate synthetase at 3 x 10^-4 M by spectrophotometric analysis; settings: Lacticaseibacillus casei
[8] = target: T1, Thymidylate synthase (Lactobacillus casei); assay: Activity of Lactobacillus casei thymidylate synthetase assessed as release of [3H] from [5-3H]-deoxyuridine 5' phosphate at 3 x 10^-4 M; settings: Lacticaseibacillus casei
[9] = target: T1, Thymidylate synthase (Lactobacillus casei); assay: Inhibition of Lactobacillus casei thymidylate synthetase at 1.7 x 10^-6 M relative to control; settings: Lacticaseibacillus casei
[10] = target: T1, Thymidylate synthase (Lactobacillus casei); assay: Inhibition of Lactobacillus casei thymidylate synthetase using dl-5,10-Methylene tetrahydropteroyl-L-glutamate as substrate at 1 x 10^-4 M relative to control; settings: Lacticaseibacillus casei
[11] = target: T1, Thymidylate synthase (Lactobacillus casei); assay: Inhibition of Lactobacillus casei thymidylate synthetase using dl-5,10-Methylene tetrahydropteroyl-L-glutamate as substrate at 1 x 10^-4 M by spectrophotometric analysis; settings: Lacticaseibacillus casei
[12] = target: T1, Thymidylate synthase (Lactobacillus casei); assay: Inhibition of Lactobacillus casei thymidylate synthetase using dl-5,10-Methylene tetrahydropteroyl-L-glutamate as substrate at 1.3 x 10^-5 M relative to control; settings: Lacticaseibacillus casei
[13] = target: Dihydrofolate reductase (Lactobacillus casei) (UniProt P00381); assay: Inhibition of Lactobacillus casei dihydrofolate reductase using 7,8-Dihydropteroyl-L-glutamate as substrate at 1.5 x 10^-5 M by spectrophotometric analysis; settings: Lacticaseibacillus casei
[14] = target: Dihydrofolate reductase (Lactobacillus casei) (UniProt P00381); assay: Inhibition of Lactobacillus casei dihydrofolate reductase using 7,8-Dihydropteroyl-L-glutamate as substrate at 1.5 x 10^-5 M relative to control; settings: Lacticaseibacillus casei
[15] = target: T1, Thymidylate synthase (Lactobacillus casei); assay: Activity of Lactobacillus casei thymidylate synthetase at 4.5 x 10^-5 M by spectrophotometric analysis; settings: Lacticaseibacillus casei
[16] = target: T1, Thymidylate synthase (Lactobacillus casei); assay: Inhibition of Lactobacillus casei thymidylate synthetase using dl-5,10-Methylene tetrahydropteroyl-L-glutamate as substrate at 1.3 x 10^-5 M by spectrophotometric analysis; settings: Lacticaseibacillus casei
[17] = target: T1, Thymidylate synthase (Lactobacillus casei); assay: Activity of Lactobacillus casei thymidylate synthetase assessed as release of [3H] from [5-3H]-deoxyuridine 5' phosphate at 4.5 x 10^-5 M; settings: Lacticaseibacillus casei
[18] = target: T1, Thymidylate synthase (Lactobacillus casei); assay: Inhibition of Lactobacillus casei thymidylate synthetase using dl-5,10-Methylene tetrahydropteroyl-L-glutamate as substrate at 3.3 x 10^-5 M by spectrophotometric analysis; settings: Lacticaseibacillus casei
[19] = target: T1, Thymidylate synthase (Lactobacillus casei); assay: Activity of Lactobacillus casei thymidylate synthetase at 7 x 10^-5 M by spectrophotometric analysis; settings: Lacticaseibacillus casei
[20] = target: T1, Thymidylate synthase (Lactobacillus casei); assay: Inhibition of Lactobacillus casei thymidylate synthetase using dl-5,10-Methylene tetrahydropteroyl-L-glutamate as substrate at 3.3 x 10^-5 M relative to control; settings: Lacticaseibacillus casei
[21] = target: T1, Thymidylate synthase (Lactobacillus casei); assay: Inhibition of Lactobacillus casei thymidylate synthetase using dl-5,10-Methylene tetrahydropteroyl-L-glutamate as substrate at 9.2 x 10^-5 M relative to control; settings: Lacticaseibacillus casei
[22] = target: T1, Thymidylate synthase (Lactobacillus casei); assay: Inhibition of Lactobacillus casei thymidylate synthetase using dl-5,10-Methylene tetrahydropteroyl-L-glutamate as substrate at 9.2 x 10^-5 M by spectrophotometric analysis; settings: Lacticaseibacillus casei
[23] = target: T1, Thymidylate synthase (Lactobacillus casei); assay: Inhibition of Lactobacillus casei thymidylate synthetase using l-5,10-Methylene tetrahydropteroyl-L-glutamate as substrate at 6.3 x 10^-5 M by spectrophotometric analysis; settings: Lacticaseibacillus casei
[24] = target: T1, Thymidylate synthase (Lactobacillus casei); assay: Inhibition of Lactobacillus casei thymidylate synthetase using l-5,10-Methylene tetrahydropteroyl-L-glutamate as substrate at 6.3 x 10^-5 M relative to control; settings: Lacticaseibacillus casei
[25] = target: T1, Thymidylate synthase (Lactobacillus casei); assay: Inhibition of Lactobacillus casei thymidylate synthetase using dl-5,10-Methylene tetrahydropteroyl-L-glutamate as substrate at 2.4 x 10^-5 M by spectrophotometric analysis; settings: Lacticaseibacillus casei
[26] = target: T1, Thymidylate synthase (Lactobacillus casei); assay: Inhibition of Lactobacillus casei thymidylate synthetase using dl-5,10-Methylene tetrahydropteroyl-L-glutamate as substrate at 2.4 x 10^-5 M relative to control; settings: Lacticaseibacillus casei
[27] = substrate: Nc1nc(=O)c2c([nH]1)NCC1CN(c3ccc(C(=O)N[C@@H](CCC(=O)O)C(=O)O)cc3)CN21; assay: Activity of Lactobacillus casei thymidylate synthetase by spectrophotometric analysis; settings: Lacticaseibacillus casei

Dihydrofolate reductase (Lactobacillus casei), sequence (P00381 whole entry): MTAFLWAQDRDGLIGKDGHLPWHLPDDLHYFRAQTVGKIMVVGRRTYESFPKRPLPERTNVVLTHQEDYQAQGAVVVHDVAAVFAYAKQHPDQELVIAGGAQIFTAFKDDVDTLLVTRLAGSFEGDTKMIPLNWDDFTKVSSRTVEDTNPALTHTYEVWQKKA

| Molecule | Activity [1] | Activity [2] | Activity [3] | growth inhibition (GI) [4] | growth inhibition (GI) [5] | growth inhibition (GI) [6] | other results |
| --- | --- | --- | --- | --- | --- | --- | --- |
| Nc1nc(=O)c2c([nH]1)NCC1CN(c3ccc(C(=O)N[C@@H](CCC(=O)O)C(=O)O)cc3)CN21 (mixture of isomers) | inactive | inactive | inactive | inactive | inactive | inactive | deltaOD [7]: 0.03 min⁻¹; Activity [8]: 71000 cpm |
| CN(Cc1ccc2nc(N)nc(O)c2c1)c1ccc(C(=O)N[C@@H](CCC(=O)O)C(=O)O)cc1 |  |  |  |  |  |  | inhibition [9]: 83% |
| Nc1nc(=O)c2c([nH]1)NCC(CNc1ccc(C(=O)N[C@@H](CCC(=O)O)C(=O)O)cc1)=N2 |  |  |  |  |  |  | inhibition [10]: 26%; deltaOD [11]: 0.02 min⁻¹ |
| Nc1nc2c(c(=O)[nH]1)N1CN(c3ccc(C(=O)N[C@H](CCC(=O)O)C(=O)O)cc3)CC1CN2 (stereo in doubt; form 2) | inactive | inactive | inactive | inactive | inactive | inactive | inhibition [12]: 0%; deltaOD [13]: 0.032 min⁻¹; inhibition [14]: 0%; deltaOD [15]: 0 min⁻¹; deltaOD [16]: 0.03 min⁻¹; Activity [17]: < 2000 cpm |
| Nc1nc2c(c(=O)[nH]1)N1CN(c3ccc(C(=O)N[C@H](CCC(=O)O)C(=O)O)cc3)CC1CN2 (mixture of isomers) | inactive | inactive | inactive | inactive | inactive | inactive | deltaOD [18]: 0.03 min⁻¹; deltaOD [19]: 0 min⁻¹; inhibition [20]: 0% |
| Nc1nc2c(c(=O)[nH]1)N=C(CNc1ccc(C(=O)N[C@H](CCC(=O)O)C(=O)O)cc1)CN2 |  |  |  |  |  |  | inhibition [21]: 10%; deltaOD [22]: 0.027 min⁻¹ |
| Nc1nc(=O)c2c([nH]1)NCC1CN(c3ccc(C(=O)N[C@@H](CCC(=O)O)C(=O)O)cc3)CN21 (stereo in doubt) | inactive | inactive | inactive | inactive | inactive | inactive | deltaOD [23]: 0.02 min⁻¹; inhibition [24]: 14% |
| Nc1nc2c(c(=O)[nH]1)N1CN(c3ccc(C(=O)N[C@H](CCC(=O)O)C(=O)O)cc3)CC1CN2 (stereo in doubt; form 1) | inactive | inactive | inactive | inactive | inactive | inactive | deltaOD [13]: 0.032 min⁻¹; inhibition [14]: 0%; deltaOD [25]: 0.03 min⁻¹; deltaOD [15]: 0 min⁻¹; inhibition [26]: 0%; Activity [17]: < 2000 cpm |
| Thymidylate synthase (Lactobacillus casei), P00469 (protein) MLEQPYLDLAKKVLDEGHFKPDRTHTGTYSIFGHQMRFDLSKGFPLLTTKKVPFGLIKSELLWFLHGDTNIRFLLQHRNHIWDEWAFEKWVKSDEYHGPDMTDFGHRSQKDPEFAAVYHEEMAKFDDRVLHDDAFAAKYGDLGLVYGSQWRAWHTSKGDTIDQLGDVIEQIKTHPYSRRLIVSAWNPEDVPTMALPPCHTLYQFYVNDGKLSLQLYQRSADIFLGVPFNIASYALLTHLVAHECGLEVGEFIHTFGDAHLYVNHLDQIKEQLSRTPRPAPTLQLNPDKHDIFDFDMKDIKLLNYDPYPAIKAPVAV |  |  |  |  |  |  | Km [27]: 15 µM |
